Bioassay records from PubChem.
PAFAH1B2 inh: PAFAH1B2 (human) inhibition | inhibition, % at 3.39 µM | AID 492953 | 340,000 compounds, 1.2% hits | recombinant PAFAH1B2, FP-rhodamine activity probe, fluorescence polarization;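 active = inhibition above the mean of all tested compounds plus 3 SD, cut at about 24% in these data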;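 note: 0% = enzyme with DMSO and 100% = wells lacking PAFAH1B2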
Target sequence (P68402 whole entry, looked up): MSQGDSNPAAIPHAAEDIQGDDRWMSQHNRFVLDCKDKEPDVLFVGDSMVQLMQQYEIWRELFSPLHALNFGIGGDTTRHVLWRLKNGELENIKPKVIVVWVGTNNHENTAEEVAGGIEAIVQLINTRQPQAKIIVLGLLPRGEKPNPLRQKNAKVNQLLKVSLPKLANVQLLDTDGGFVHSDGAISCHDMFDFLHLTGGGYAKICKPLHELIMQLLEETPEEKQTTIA
ARFGAP1 inh: inhibits rat ARF GTPase activating protein 1; Arfgap1-stimulated ARF1 GTP hydrolysis, GDP FP detection; inhibition, % at 16.5 µM; 360,000 compounds, 0.26% hits;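 active = inhibition above a per-plate limit, mean inhibition of low control wells plus 3 SD, cut at about 25% in these data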;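 note: 0% = DMSO wells with enzyme and 100% = wells lacking Arfgap1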
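System: truncated rat Arfgap1 GAP domain / Benchmarks: high control wells lacking Arfgap1, low control full reaction with DMSO / Times: compound-enzyme preincubation 20 min, reaction 120 min, detection 60 min, 25 °C / Repeats: one replicate per compound / Also added: human ARF1(Δ1-17)-GTP substrate / Measured by: Tracer-displacement fluorescence polarization with EDTA stop, 620/688 nm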
PAFAH2 FP inh: inhibitors of human PAFAH2; Q99487; recombinant PAFAH2, FP-rhodamine activity probe, fluorescence polarization; inhibition, % at 3.39 µM; 340,000 compounds, 0.99% hits;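 active = inhibition above the mean over all tested compounds plus 3 SD, cut at about 30% in these data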;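 note: inhibitors block probe labeling of enzyme so polarization drops; 0% = enzyme with DMSO and 100% = wells lacking PAFAH2 protein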
ASAP1 inh: blocks human ASAP1-stimulated Arf1 GTP hydrolysis; Q9ULH1; GDP FP detection; inhibition, % at 16.5 µM; 360,000 compounds, 0.19% hits; AID 624377; in the data active = inhibition above about 25%;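 note: 0% = vehicle with enzyme and substrate and 100% = no enzyme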
pPAFAH inh: pPAFAH (human) enzyme inhibition. Q13093. inhibition, % at 3.39 µM. AID 463082. recombinant pPAFAH, FP-rhodamine probe fluorescence polarization. 330,000 compounds, 1.5% hits;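 active = inhibition above the mean inhibition across the screen plus 3 SD, cut at about 25% in these data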;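 note: inhibitors block binding of the rhodamine activity-based probe so polarization drops; 0% = enzyme with DMSO and 100% = wells lacking pPAFAH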
PAFAH1B3 FP inh: blocks human PAF acetylhydrolase 1B catalytic subunit 3; recombinant PAFAH1B3, FP-rhodamine probe, fluorescence polarization; 340,000 compounds, 0.28% hits; AID 492972; inhibition, % at 3.39 µM;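 active = inhibition above the screen-wide average of all tested compounds plus 3 SD, cut at about 25% in these data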;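 note: 0% = enzyme with DMSO only and 100% = wells lacking PAFAH1B3 protein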
Target sequence (Q15102 whole entry, looked up): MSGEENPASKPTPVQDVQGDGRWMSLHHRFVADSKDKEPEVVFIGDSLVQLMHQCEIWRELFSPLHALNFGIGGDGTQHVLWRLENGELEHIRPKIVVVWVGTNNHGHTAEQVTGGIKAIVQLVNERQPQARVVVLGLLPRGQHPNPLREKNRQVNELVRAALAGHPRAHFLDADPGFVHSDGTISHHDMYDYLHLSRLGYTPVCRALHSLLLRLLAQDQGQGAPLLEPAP
Active calls of the source: *; / = no result shown. Sampled rows, rich in hits. Any-hit rate of the full collection: about 2.8%.

SMILES	PAFAH1B2 inh	ARFGAP1 inh	PAFAH2 FP inh	ASAP1 inh	pPAFAH inh	PAFAH1B3 FP inh
O=c1[nH]c2c(s1)C(c1cccnc1)C1C3CCC(C3)C1S2 (stereo unspecified)	23.9	/	1.3	/	1.8	9.7
Cc1ccc(/C=C2\SC(=S)N(CC3CCCO3)C2=O)o1 (stereo unspecified)	-2.0	2.4	3.7	-2.0	18.1	-1.4
Cc1nc2ccc(NC(=O)c3ccccc3)cc2c(=O)n1Cc1ccc(F)cc1	/	-1.6	/	1.1	/	/
Cc1nc(NC(=O)c2ccccc2)sc1-c1csc(Nc2cccc(F)c2)n1	/	/	/	/	12.3	/
CC(NC(=O)C1CCN(CCOc2ccc(Cl)cc2)CC1)c1cccc2ccccc12 (stereo unspecified)	/	8.3	/	1.2	/	/
Cc1ccc(S(=O)(=O)N2CCCCC2)cc1C(=O)OCC(=O)N1c2ccccc2NC(=O)C1(C)C	34.1*	6.3	8.0	2.4	6.6	6.1
O=C(Nc1nnc(CCc2ccccc2)s1)c1cccc(F)c1	24.6*	11.8	10.4	0.6	-2.7	12.3
Cc1ccc(C(=O)OC(C)C(=O)NC2CCCCC2C)cc1S(=O)(=O)N1CCCCC1 (stereo unspecified)	3.8	10.8	-6.1	3.1	8.7	5.3
O=c1c(Sc2ccccc2)c(C(F)(F)F)[nH]n1-c1ccccc1	29.5*	-5.0	3.8	-10.3	7.0	-0.8
CCOc1ccc2oc(C(=O)OCC(=O)NC3CCCCC3)c(C)c2c1	-4.2	2.7	61.4*	1.8	25.8*	-1.5
CC(C)C(NS(=O)(=O)c1ccccc1F)C(=O)N1CCc2ccccc2C1 (stereo unspecified)	3.4	-1.0	2.4	-6.0	1.2	1.1
Cn1cc(-c2coc3c(C(=O)Nc4ccccc4)cccc23)cn1	/	5.2	/	9.2	/	/
CC(C)NC(=O)N(C)C[C@@H]1OCc2cnnn2CCCC(=O)N([C@H](C)CO)C[C@H]1C	/	4.9	/	-3.5	/	/
O=C(OCc1c(Cl)cccc1Cl)c1ccncc1	4.7	-1.1	-5.0	0.1	27.1*	4.0
Cc1nn(C)c(C)c1NC(=S)Nc1ccc(S(=O)(=O)Nc2ncccn2)cc1	10.1	4.7	3.8	-6.1	3.5	8.9
COc1cc(-c2cc(=O)c3c(O)c(OC)c(OC)c(O)c3o2)ccc1O	6.2	6.3	7.2	-1.6	26.4*	25.5
C=CC[C@@H](CC(=O)NCCO)C(=O)N[C@@H](C)COC(=O)[C@H](CC=C)CC(=O)OC(C)(C)C	4.6	10.6	2.9	-1.2	-5.4	0.1
CC(O)[C@H]1CNC(=O)C(=O)N1CCC12CC3CC(CC(C3)C1)C2 (stereo partly specified)	24.8*	-10.4	13.3	8.0	0.0	10.5
CCOC(=O)c1c(NC(=O)C(C)Sc2cccc[n+]2[O-])sc2c1CCN(Cc1ccccc1)C2 (stereo unspecified)	-2.2	/	-16.5	/	33.3*	7.0
Cc1nn(C(=O)c2ccco2)c(C)c1Br	2.7	-0.1	5.1	-6.9	-7.6	4.7
CCNC(=O)COC(=O)c1ccc(NS(=O)(=O)c2ccc3c(c2)OCCO3)cc1	4.5	-8.2	20.0	12.6	0.3	5.1
O=C(Nc1nc(-c2ccco2)c(-c2ccco2)s1)c1cnccn1	/	-3.0	/	0.9	33.1*	/
O=C1OC[C@@H]2CCCN2C(=O)[C@@H](CC(=O)N(CCO)Cc2ccccc2)C/C=C\C[C@H]1Cc1ccc(F)cc1	34.3*	9.1	11.6	0.1	9.0	4.9
CC(=O)OCC1=C(C(=O)O)N2C(=O)C(NC(=O)c3ccc(COc4ccc(Cl)cc4)o3)C2SC1 (stereo unspecified)	24.6*	7.9	7.0	4.2	26.5*	2.0
Cc1ccc(C(=O)N2CCCCCC2)cc1S(=O)(=O)Nc1ccccc1	13.5	4.9	9.3	19.7	/	-5.6
COc1ccc(C2CC(c3cccc(Br)c3)=NN2c2ccc(S(N)(=O)=O)cc2)cc1 (stereo unspecified)	1.7	16.5	-2.7	24.0	31.5*	6.5
COC(=O)c1cccc(NC(=O)c2nn(C(C)C)c(=O)c3ccccc23)c1	3.6	-9.4	9.3	-8.6	24.9*	2.0
COc1ccc(C(=O)N2CCNC(=O)C2)cc1S(=O)(=O)Nc1ccc(Br)cc1	6.4	-2.5	0.1	1.9	34.0*	1.7
COc1ccc(Cn2cc(CN3CC(N4CCN(CCO)CC4)CS3(=O)=O)nn2)cc1 (stereo unspecified)	/	6.9	/	7.0	/	/
Cc1cccc(NC(=O)CN2CCN(C(=O)c3ccc(OCc4cn5ccccc5n4)cc3)CC2)c1C	7.8	2.0	-0.1	-22.3	3.1	-5.3
